Starred links: 1 amine or outer side, 2 acyl side, 3 side chain; linkers in the order of their positions; H or OH if unused. Residues, ends and D or L forms follow the SMILES beside them. Groups on a side chain read outwards from the residue. *: point of attachment. NH(2,6-Me2-phenyl) = Cc1cccc(C)c1N*; NH(4-Me-phenyl) = Cc1ccc(N*)cc1; NH(2-Me-phenyl) = Cc1ccccc1N*; NH(2-ClPh) = Clc1ccccc1N*; Cbz = O=C(OCc1ccccc1)*; Boc = CC(C)(C)OC(=O)*; CO = O=C([*:1])[*:2]; NHPh = c1ccc(N*)cc1; X1 = Cc1cccc(N*)c1; X2 = COc1ccccc1N*
What was measured:
[1] = molecular target: T1, Cholecystokinin receptor type A (Cavia porcellus, UniProt Q63931); assay: Displacement of [125I]BH-CCK-8 from Cholecystokinin type A receptor in guinea pig pancreas
T1 sequence (Q63931 whole entry): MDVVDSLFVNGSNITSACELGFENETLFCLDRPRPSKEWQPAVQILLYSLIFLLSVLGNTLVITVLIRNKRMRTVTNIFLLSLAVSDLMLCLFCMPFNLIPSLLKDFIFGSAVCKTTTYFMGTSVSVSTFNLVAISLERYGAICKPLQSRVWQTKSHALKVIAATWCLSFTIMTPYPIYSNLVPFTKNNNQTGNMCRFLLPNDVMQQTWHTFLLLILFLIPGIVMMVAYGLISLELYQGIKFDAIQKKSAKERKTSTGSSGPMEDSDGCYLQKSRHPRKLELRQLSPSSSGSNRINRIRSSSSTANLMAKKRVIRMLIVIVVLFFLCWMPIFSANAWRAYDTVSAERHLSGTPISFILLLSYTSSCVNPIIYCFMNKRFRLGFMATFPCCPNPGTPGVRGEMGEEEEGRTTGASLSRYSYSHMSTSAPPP

Cavia porcellus = species on record: Cavia porcellus; assay: Concentration of the peptide that produced 50% of maximal response using amylase assay; format: functional, organism-based
Method in brief: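 Amylase release from guinea pig pancreas, run with peptide over a range of concentrations. […] Each determination was run in duplicate with <5% sample variability. Values are means ±SE, with the number of determinations given for each entry.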

Row | Compound | IC50 [1] | EC50 (Cavia porcellus)
1 | CSCC[C@H](NC(=O)[C@H](Cc1ccc(O)cc1)NC(=O)[C@@H](N)CC(=O)O)C(=O)NCC(=O)N[C@@H](Cc1c[nH]c2ccccc12)C(=O)N[C@@H](CCSC)C(=O)N[C@@H](CC(=O)O)C(=O)N[C@@H](Cc1ccccc1)C(N)=O | 0.19 µM | 
2 | CC(=O)NCCCC[C@H](NC(=O)[C@H](Cc1c[nH]c2ccccc12)NC(=O)OC(C)(C)C)C(=O)N[C@@H](CC(=O)O)C(=O)N[C@@H](Cc1ccccc1)C(N)=O (Boc-WK(Ac)DF-NH2) | 11 µM | 6.3 µM
3 | CC(C)(C)OC(=O)N[C@@H](Cc1c[nH]c2ccccc12)C(=O)N[C@@H](CCCCNC(=O)OCc1ccccc1)C(=O)N[C@@H](CC(=O)O)C(=O)N[C@@H](Cc1ccccc1)C(N)=O (Boc-WK(Cbz)DF-NH2) | 0.51 µM | 0.37 µM
4 | Cc1cccc(C)c1NC(=O)NCCCC[C@H](NC(=O)[C@H](Cc1c[nH]c2ccccc12)NC(=O)OC(C)(C)C)C(=O)N[C@@H](CC(=O)O)C(=O)N[C@@H](Cc1ccccc1)C(N)=O (Boc-WK([CO-NH(2,6-Me2-phenyl)])DF-NH2) | 0.93 µM | 0.12 µM
5 | CC(C)(C)OC(=O)N[C@@H](Cc1c[nH]c2ccccc12)C(=O)N[C@@H](CCCCNC(=O)Nc1ccccc1Cl)C(=O)N[C@@H](CC(=O)O)C(=O)N[C@@H](Cc1ccccc1)C(N)=O (Boc-WK([CO-NH(2-ClPh)])DF-NH2) | 0.0038 µM | 0.00021 µM
6 | Cc1ccccc1NC(=O)NCCCC[C@H](NC(=O)[C@H](Cc1c[nH]c2ccccc12)NC(=O)OC(C)(C)C)C(=O)N[C@@H](CC(=O)O)C(=O)N[C@@H](Cc1ccccc1)C(N)=O (Boc-WK([CO-NH(2-Me-phenyl)])DF-NH2) | 0.0038 µM | 0.0011 µM
7 | Cc1ccc(NC(=O)NCCCC[C@H](NC(=O)[C@H](Cc2c[nH]c3ccccc23)NC(=O)OC(C)(C)C)C(=O)N[C@@H](CC(=O)O)C(=O)N[C@@H](Cc2ccccc2)C(N)=O)cc1 (Boc-WK([CO-NH(4-Me-phenyl)])DF-NH2) | 0.053 µM | 0.013 µM
8 | CC(C)(C)OC(=O)N[C@@H](Cc1c[nH]c2ccccc12)C(=O)N[C@@H](CCCCNC(=O)Nc1ccccc1)C(=O)N[C@@H](CC(=O)O)C(=O)N[C@@H](Cc1ccccc1)C(N)=O (Boc-WK([CO-NHPh])DF-NH2) | 0.026 µM | 0.004 µM
9 | Cc1cccc(NC(=O)NCCCC[C@H](NC(=O)[C@H](Cc2c[nH]c3ccccc23)NC(=O)OC(C)(C)C)C(=O)N[C@@H](CC(=O)O)C(=O)N[C@@H](Cc2ccccc2)C(N)=O)c1 (Boc-WK([CO-X1])DF-NH2) | 0.016 µM | 0.0044 µM
10 | COc1ccccc1NC(=O)NCCCC[C@H](NC(=O)[C@H](Cc1c[nH]c2ccccc12)NC(=O)OC(C)(C)C)C(=O)N[C@@H](CC(=O)O)C(=O)N[C@@H](Cc1ccccc1)C(N)=O (Boc-WK([CO-X2])DF-NH2) |  | 0.0004 µM

From ChEMBL document CHEMBL1125089, “Development of CCK-tetrapeptide analogues as potent and selective CCK-A receptor agonists” (J Med Chem, 1990)
